# C2C12 statin: suppressors of simvastatin-induced myotoxicity in C2C12 myotubes; 330,000 compounds, 0.78% hits; rescue of ATP level, % at 7.49 µM; ATP luminescence, 48 h; scaled: DMSO 0, geranylgeraniol control 100;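 active = mean ATP rescue above about 67%, or every replicate alone reaching that limit, limit read from the data, passing the limit was not always enough; inconclusive = no clear call, values can overlap the other calls; inactive = mean under the limit and some replicate under it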;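 also: myotubes were challenged with 10 µM simvastatin during compound exposure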
# PGC1a acetyl inh: PGC1a acetylation modulation, inhibitor mode; inhibition, % at 15.6 µM; 350,000 compounds, 0.17% hits; AID 651687; U2OS PGC1a acetylation, AlphaScreen anti-acetyl-lysine; with virally co-expressed GCN5 acetyltransferase;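 active = every replicate shows inhibition of at least 40%; inconclusive = mean inhibition at least 40% but some replicate below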
# Rtt109 HAT inh: inhibitors of Candida albicans Rtt109/Vps75 histone acetyltransferase | Q5AAJ8 | purified Rtt109/Vps75, ThioGlo CoA-SH fluorescence, 4 h | inhibition, % at 34.9 µM | 330,000 compounds, 0.16% hits | AID 540336;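 active = inhibition of at least 50% in every replicate; inconclusive = best replicate reaches 50% inhibition but some replicates fall short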
# Target sequence (Q5AAJ8 whole entry, looked up): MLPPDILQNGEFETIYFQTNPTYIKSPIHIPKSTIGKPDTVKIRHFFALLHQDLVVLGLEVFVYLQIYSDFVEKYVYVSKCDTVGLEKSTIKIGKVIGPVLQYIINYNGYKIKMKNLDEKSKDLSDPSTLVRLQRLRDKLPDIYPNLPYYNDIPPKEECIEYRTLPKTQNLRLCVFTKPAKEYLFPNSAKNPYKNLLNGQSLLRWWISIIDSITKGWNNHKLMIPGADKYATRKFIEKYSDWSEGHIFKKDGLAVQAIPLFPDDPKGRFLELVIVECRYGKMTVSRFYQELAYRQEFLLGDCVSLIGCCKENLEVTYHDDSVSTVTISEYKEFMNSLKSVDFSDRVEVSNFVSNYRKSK
# ERAP1 inh: ERAP1 (human) enzyme inhibition | Q9NZ08 | 340,000 compounds, 0.15% hits | recombinant ERAP1, Leu-AMC fluorescence, 60 min | inhibition, % at 10.7 µM;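 active = mean replicate inhibition of at least 30%, or all replicates individually reaching that 30% level; inactive = mean below 30% and not every replicate reaching it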
# S100A4 inh HTS: blocks human S100A4 binding to myosin IIA peptide. inhibition, % at 10.7 µM. AID 652163. P26447. 360,000 compounds, 0.14% hits. S100A4/TAMRA-MyoIIA peptide fluorescence polarization;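 active = mean inhibition of at least 70% across replicates, with every replicate also reaching that level; inconclusive = mean inhibition reaches 70% but some replicates fall short; inactive = mean inhibition below 70%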
# Target sequence (P26447 whole entry, looked up): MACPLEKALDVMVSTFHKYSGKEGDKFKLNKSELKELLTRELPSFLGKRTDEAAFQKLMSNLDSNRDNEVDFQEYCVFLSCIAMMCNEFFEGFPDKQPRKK
#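 Material: S100A4 monomer protein / Buffer or medium: 50 mM HEPES pH 7.2, 10 mM CaCl2, 100 mM KCl / Times: 5 min incubation before reading / Benchmarks: neutral control DMSO, positive control TFP / Reagent: labelled myosin peptide probe, 5 nM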
# Numbers stand for hits; - = inactive; ? = inconclusive; . = not tested or not shown. The list is not random: actives were taken first. Their share in the collection is about 0.98%.
SMILES,C2C12 statin,PGC1a acetyl inh,Rtt109 HAT inh,ERAP1 inh,S100A4 inh HTS
COc1ccc(Br)cc1/C=C/c1ccc2cccc(O)c2n1,67.5,-,-,-,-
O=C(Nc1ccc(S(=O)(=O)Nc2ccccn2)cc1)c1cccc(Cl)c1,74.4,.,-,-,-
O=C(c1ccncc1)N1CC2(C1)[C@H](c1ccccc1)[C@@H](CO)N2CC1CCOCC1,.,-,.,-,-
COc1ccc(C(=O)N(C)C2(C)CCS(=O)(=O)C2)cc1OC (stereo not drawn),-,.,-,-,184
COc1ccc(-c2[nH]ncc2CN(C)CCN2CCOCC2)cc1F,.,-,-,-,-
CCc1ccccc1N(CC)C(=O)c1cn(CC)c(=O)c2cc(OC)c(OC)cc12,-,-,-,.,.
C[C@H]1CN([C@@H](C)CO)C(=O)Cc2cc(NC(=O)C3CCCCC3)ccc2O[C@@H]1CN(C)Cc1ccc(-c2ccccc2)cc1,-,-,.,-,-
C[C@@H]1CN([C@H](C)CO)C(=O)c2cccc(NS(C)(=O)=O)c2O[C@@H]1CN(C)CC1CC1,-,-,.,-,125.8
C[C@@H]1CN([C@@H](C)CO)C(=O)c2cc(NC(=O)c3ccncc3)ccc2O[C@@H](C)CCCCO[C@@H]1CN(C)Cc1ccc(C(F)(F)F)cc1,121,.,.,-,-
CO[C@H]1CN(C)C(=O)c2ccc(NC(=O)C3CCCCC3)cc2OC[C@@H](C)N(Cc2nccs2)C[C@@H]1C,-,.,.,-,130.1
C[C@H](CO)N1C[C@H](C)[C@@H](CN(C)CC2CCCC2)Oc2ncc(C#Cc3ccncc3)cc2C1=O,103,-,.,-,-
COCCn1c(N)c(N(Cc2ccccc2)C(=O)c2ccc3ccccc3c2)c(=O)[nH]c1=O,-,-,-,-,-
COCCN1Cc2cccc(C(=O)Nc3ccc(-c4nc5ccccc5[nH]4)cc3)c2C1=O,.,-,55.3,.,.
CCOC(=O)c1ccc2c(c1)n(CC)c(C)[n+]2CC,.,.,-,-,-
C[C@H]1CN([C@@H](C)CO)C(=O)c2cc(NC(=O)Nc3ccc4c(c3)OCO4)ccc2O[C@@H]1CN(C)C(=O)Nc1ccc(C(F)(F)F)cc1,91,-,.,-,-
CCOCCn1c(N2CCN(c3ccc(OC)cc3)CC2)nc2c1c(=O)[nH]c(=O)n2C,103,-,-,-,-
COCC(=O)Nc1ccc2c(c1)[C@@H]1C[C@@H](CC(=O)N3CCOCC3)O[C@@H](CO)[C@@H]1O2,-,-,.,-,86
COCc1c(C(=O)OC)nnn1-c1ccccc1,129.8,-,-,.,.
Brc1ccc(/C=N/Nc2nc3ccccc3o2)cc1,-,-,-,-,-
CCS(=O)(=O)c1ccc(-c2csc(-c3ccc(Cl)cc3)n2)c(Cl)c1Cl,103,-,-,.,.
CCCN(C)C[C@H]1Oc2cc(C#CC(C)(C)O)ccc2S(=O)(=O)N([C@H](C)CO)C[C@H]1C,-,-,.,-,-
O=C(CN1CCOCC1)NCC[C@@H]1CC[C@@H](NS(=O)(=O)c2ccc(Cl)cc2)[C@@H](CO)O1,-,-,.,-,-
CCOC(=O)N1CCN(C(=O)Cc2ccsc2)CC1,110,-,-,.,.
C[C@@H]1CN([C@@H](C)CO)C(=O)c2cc(NC(=O)c3ccncc3)ccc2O[C@@H](C)CCCCO[C@H]1CN(C)Cc1ccc(C(F)(F)F)cc1,116,.,.,-,-
Cc1noc(C)c1S(=O)(=O)N(C)C[C@@H]1Oc2ccc(N(C)C)cc2CC(=O)N([C@@H](C)CO)C[C@H]1C,-,-,.,-,-
SMILES,C2C12 statin,PGC1a acetyl inh,Rtt109 HAT inh,ERAP1 inh,S100A4 inh HTS
COCCNC(=O)C[C@H]1C[C@H]2c3cc(N(C)C)ccc3O[C@H]2[C@@H](CO)O1,-,-,.,-,-
C[C@H]1CN([C@@H](C)CO)C(=O)c2cccc(NC(=O)C3CC3)c2O[C@H]1CN(C)S(C)(=O)=O,-,-,.,-,-
c1ccc(Cn2nnnc2CN2CCN(c3ncccn3)CC2)cc1,140,-,-,.,.
COc1cc2c(cc1OC)C(c1cc(OC)c(OC)c(OC)c1)NCC2 (stereo not drawn),113,-,-,.,-
O=C(O)CSC1CC(=O)N(c2cccc(Cl)c2)C1=O (stereo not drawn),-,-,-,.,.
CCCCNC(=O)c1ccc(CS(=O)(=O)c2cccc(C(F)(F)F)c2)o1,143.9,-,-,.,.
CCn1c(C)[n+](CCCS(=O)(=O)[O-])c2cc(Cl)c(Cl)cc21,-,-,-,.,.
C[C@@H]1CN([C@H](C)CO)C(=O)c2cccc(N(C)C)c2O[C@H]1CN(C)Cc1ccc(C(=O)Nc2ccccc2N)cc1,-,-,.,-,-
CC(C)OC(=O)N(C)c1ccc(C(O)(C(F)(F)F)C(F)(F)F)cc1,.,-,55.2,.,.
O=C(C[C@H]1C[C@@H]2c3cc(NC(=O)C4CCOCC4)ccc3O[C@@H]2[C@H](CO)O1)NCC(F)(F)F,-,-,.,-,-
O=C(COc1ccccc1F)NCCc1ccc2c(c1)OCCO2,125.7,-,-,-,-
Cc1cc2nc3ccc(N(C)C)cc3nc2cc1N,-,-,-,-,178
C[C@H]1CN([C@@H](C)CO)C(=O)c2cc(NC(=O)Nc3ccc(C(F)(F)F)cc3)ccc2O[C@@H]1CN(C)Cc1ccc2c(c1)OCO2,-,-,.,-,-
CN1c2ccc(-c3cccc(C#N)c3)cc2[C@H]2[C@H](CCN2S(=O)(=O)c2ccccc2F)[C@H]1CO,-,-,.,-,123
Cc1cc2nc(/C=C/c3nc4cc(C)c(C)cc4[nH]3)[nH]c2cc1C,-,-,-,-,-
C[C@H]1CN([C@@H](C)CO)C(=O)c2cc(NC(=O)C3CCCCC3)ccc2O[C@H]1CN(C)Cc1ccc(Cl)c(Cl)c1,-,-,.,-,-
Cc1ccccc1C(=O)NCC(=O)OCCCOC(=O)CNC(=O)c1ccccc1C,-,.,-,-,-
Cc1ccc2oc(=O)cc(CN3CC(C)OC(C)C3)c2c1 (stereo not drawn),-,-,-,-,-
Cc1cc(C)c(C(=O)COC(=O)CNC(=O)c2ccccc2C)c(C)c1,.,.,-,-,111
CC(C)[C@@H]1CN=C(N)N1C[C@@H]1CCCN1C[C@H](C)N1C[C@@H](Cc2ccccc2)N(CCc2ccc(Cl)c(Cl)c2)C1=N,-,-,-,.,.
COCCNC(=O)C[C@H]1C[C@H]2c3cc(NC(=O)c4ccc5c(c4)OCO5)ccc3O[C@H]2[C@@H](CO)O1,-,-,.,-,-
Cc1cccc(-c2noc(CN(C(=O)c3ccc4c(c3)OCO4)C(C)C)n2)c1,-,-,-,.,.
CC(=O)OCCNc1cc(Sc2nc3ccccc3[nH]2)c2nonc2c1[N+](=O)[O-],-,.,70,.,.
Cc1ccc(S(=O)(=O)N2CC[C@@H]3[C@@H](CO)Nc4ccc(-c5cccc(C(=O)N(C)C)c5)cc4[C@@H]32)cc1,-,-,.,.,.
CN(C)C(CNC(=O)CCc1nc2cc(Cl)ccc2n(Cc2ccccc2)c1=O)c1ccccc1 (stereo not drawn),-,-,-,-,190.2
SMILES,C2C12 statin,PGC1a acetyl inh,Rtt109 HAT inh,ERAP1 inh,S100A4 inh HTS
CCCC(c1nnnn1C1CCCC1)N1CCN(c2ccccc2F)CC1 (stereo not drawn),-,-,-,.,.
C[C@H](CO)N1C[C@H](C)[C@@H](CN(C)C(=O)CC2CC2)Oc2ncc(C#C[C@@H](C)O)cc2C1=O,-,-,.,-,-
N#C[C@@H]1[C@H](c2ccccc2-c2ccccc2)[C@H](CO)N1C(=O)Cc1ccncc1,.,-,.,-,-
O=C(Cc1cccnc1)N[C@@H]1CC[C@@H](CCn2cc(-c3ccccc3F)nn2)O[C@@H]1CO,-,-,.,-,-
O=C(NCCCN1CCN(c2ccccc2F)CC1)C1CC(=O)N(C2CCCC2)C1 (stereo not drawn),125.2,-,-,.,-
COC(=O)c1ccc(N2C(=O)CC(SCC(=O)Nc3ccc(OC)cc3)C2=O)cc1 (stereo not drawn),.,.,94,.,-
CCCNC(=O)Nc1ccc2c(c1)OC[C@H](C)N(Cc1cncnc1)C[C@@H](C)[C@@H](OC)CN(C)C2=O,-,-,.,-,-
COCC(=O)N(C)C[C@@H]1Oc2ncc(C#Cc3ccccc3)cc2C(=O)N([C@@H](C)CO)C[C@@H]1C,-,-,.,-,-

# High-throughput results from PubChem.
